Screening results: PubChem, several laboratories
EphB4 antag: blocks human EphB4 binding to ephrin-B2; P54760; EphB4 LBD / TNYL-RAW-Alexa532 peptide, fluorescence polarization; inhibition, % at 7 µM; 0.15% of 97,000 active; AID 720;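 active means inhibition above the screen-wide mean inhibition plus 3 SD, cut at about 15% in these data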
Target sequence (P54760 whole entry, looked up, the tested form may be a part): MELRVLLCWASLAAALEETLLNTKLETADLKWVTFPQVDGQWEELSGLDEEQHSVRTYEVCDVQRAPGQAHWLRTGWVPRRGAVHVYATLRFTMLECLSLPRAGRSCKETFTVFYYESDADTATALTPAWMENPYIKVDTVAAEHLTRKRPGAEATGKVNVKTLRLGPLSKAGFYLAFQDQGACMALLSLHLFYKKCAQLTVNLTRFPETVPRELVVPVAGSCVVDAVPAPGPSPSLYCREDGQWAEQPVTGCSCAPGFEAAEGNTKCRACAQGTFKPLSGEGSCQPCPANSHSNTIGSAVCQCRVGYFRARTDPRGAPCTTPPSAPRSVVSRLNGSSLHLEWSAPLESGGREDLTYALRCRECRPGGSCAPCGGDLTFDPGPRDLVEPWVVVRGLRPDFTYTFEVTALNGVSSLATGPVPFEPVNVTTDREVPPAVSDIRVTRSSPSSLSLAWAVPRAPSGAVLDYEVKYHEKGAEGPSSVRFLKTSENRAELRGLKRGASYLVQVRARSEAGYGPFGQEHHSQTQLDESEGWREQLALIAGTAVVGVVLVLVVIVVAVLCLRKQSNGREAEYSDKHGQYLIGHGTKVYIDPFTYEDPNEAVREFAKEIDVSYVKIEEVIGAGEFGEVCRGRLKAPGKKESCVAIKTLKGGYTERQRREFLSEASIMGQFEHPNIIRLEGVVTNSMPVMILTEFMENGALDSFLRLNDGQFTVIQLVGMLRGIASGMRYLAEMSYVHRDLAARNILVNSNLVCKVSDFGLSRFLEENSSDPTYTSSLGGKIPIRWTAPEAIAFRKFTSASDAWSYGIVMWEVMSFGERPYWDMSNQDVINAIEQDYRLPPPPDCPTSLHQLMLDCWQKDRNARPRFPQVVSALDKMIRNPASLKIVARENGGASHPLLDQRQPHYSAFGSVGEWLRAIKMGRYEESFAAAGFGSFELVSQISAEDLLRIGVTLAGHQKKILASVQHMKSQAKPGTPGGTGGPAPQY
hDAT+cocaine: changed human dopamine transporter uptake under cocaine IC80; AID 449768; Q01959; B-score at 10 µM; LLC-PK1 hDAT cells, [14C]-dopamine uptake with cocaine IC80; actives deviate in either direction; 1.3% of 110,000 active;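 active means Z score or B-score, a plate-position-corrected score, falls beyond the plate's 99.7% confidence bounds, in either direction; inactive means both scores lie inside the 99.7% bounds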
PLK1 inh: blocks human PLK1 kinase activity. recombinant PLK1 kinase, TR-FRET peptide phosphorylation. inhibition, % at 10 µM. 0.53% of 97,000 active. P53350;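 active means inhibition of 50% or more in the single-concentration screen; inactive means inhibition below 50%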
FAK blocker: FAK (human) kinase inhibition. AID 727. 0.84% of 97,000 active. biochemical FAK kinase activity assay. inhibition, %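 (tested at 7 µM)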
Plk1 PBD FP: blocks phosphopeptide binding to human Plk1 polo box domain | 0.13% of 97,000 active | P53350 | Plk1 PBD phosphopeptide binding, fluorescence polarization | inhibition, %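 (tested at about 20 µM)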; in the data active means inhibition above about 34%, passing the limit was not always enough
HIV Rev-RRE inh: inhibitors of HIV-1 Rev-RRE RNA interaction; Rev peptide-RRE RNA binding, FRET; inhibition, % at 8 µM; 0.79% of 97,000 active; AID 704;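 active means inhibition above the screen-wide mean plus 3 SD, cut at about 35% in these data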
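assay system = Cy5-tagged RRE RNA duplex with fluorescein-tagged Rev peptide | incubation = 5 + 15 min at 25 °C | also added = labelled Rev peptide | measure = % inhibition of FRET ratio versus controls | benchmarks = DMSO wells as 0% and neomycin B wells as 100% inhibition | measured by = FRET fluorescence readout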
FAK inh conf: FAK (human) inhibition confirmed | shares compounds with FAK blocker | 28% of 750 active | FAK kinase biochemical inhibition assay | inhibition, % at 7 µM | AID 794
Large screens that a line does not name were inactive (follow-up assays come after a bar, where shown). Sampled rows, rich in hits. Any-hit rate of the full collection: about 3.2%. Unless noted, no stated cut-off is given here; in the data, active means inhibition above about 19%; inactive means the rest.

Cn1c2ccccc2c(=O)n2c(=O)c3ccccc3cc12	FAK blocker 31.1 | FAK inh conf 47.1
COC(=O)c1c(C)oc2ccc(NS(=O)(=O)c3cccs3)cc12	FAK blocker 23.6 | FAK inh conf inactive
O=C(Nc1ccc(Cl)c(Cl)c1)N1CCSC1c1ccco1 (stereo unspecified)	hDAT+cocaine -2.07, FAK blocker 25.9 | FAK inh conf inactive
Nc1ccc2nc(-c3ccc(N)c(Cl)c3)[nH]c2c1	none
C=CCOc1ccc(/C=C/C(C)=N\O)cc1	FAK blocker 19.8 | FAK inh conf inactive
CCOC(=O)C[C@H]1c2cc(C(F)(F)F)ccc2S(=O)(=O)N1C(C)C	none (no result: EphB4 antag, PLK1 inh, FAK blocker, Plk1 PBD FP, HIV Rev-RRE inh)
Cc1ccc(/C=N\Nc2nc3ccc(Cl)cc3[nH]2)o1	FAK blocker 21.4 | FAK inh conf inactive
CC1CCc2nn(CC(=O)N3CCc4ccccc43)cc2C1 (stereo unspecified)	none
Cc1ccc(C)c(C(=O)CSc2n[nH]c(-c3ccncc3)n2)c1	FAK blocker 30.5 | FAK inh conf inactive
CN1CCN(C(=O)C23CCC(C)(c4nc5ccccc5nc42)C3(C)C)CC1 (stereo unspecified)	none
CCCC(=O)NC(=S)Nc1c(C)cc(Br)cc1C	none
COc1cc2c(cc1OC)C(c1ccc(N(C)C)cc1)CC(=O)N2 (stereo unspecified)	none
Cc1ccc(C(=O)N2CCC(C)CC2)cc1C	none
COCCn1c(SCC(=O)Nc2nnc(C)s2)nnc1-c1c[nH]c2ccccc12	none
Oc1cccc(Nc2ncnc3ccccc23)c1	FAK blocker 22.6 | FAK inh conf inactive
CCN(CC)c1nc(N)c2c(N)nc3c(c2c1C#N)CC(c1ccccc1)O3 (stereo unspecified)	none
CC(=O)Cc1ccccc1OCC(=O)O	none
Cc1ccc(C(=O)NNC(=O)CSc2nnc3c(n2)[nH]c2ccc(F)cc23)cc1	FAK blocker 69.2 | FAK inh conf 38.8
CC(C)C(C(=O)O)N1C(=O)/C(=C/C=C/c2ccco2)SC1=S (stereo unspecified)	FAK blocker 87.9 | FAK inh conf inactive
O=C(c1ccc(S(=O)(=O)Nc2ccc(F)cc2)cc1)N1CCN(C(=O)c2ccco2)CC1	FAK blocker 27.4 | FAK inh conf inactive
COC(=O)c1ccccc1NC(=O)c1ccccc1SC	none
CC1CCN(CCCCOc2ccccc2[N+](=O)[O-])CC1	none
CCOC(=O)C[C@H]1c2ccccc2S(=O)(=O)N1c1ccccc1	none (no result: EphB4 antag, PLK1 inh, FAK blocker, Plk1 PBD FP, HIV Rev-RRE inh)
COc1cccc(Nc2nc(-c3ccc(O)cc3)cs2)c1	none
CCC(C)N(C(=O)CSc1nc(-c2ccccc2)cs1)C1CCS(=O)(=O)C1 (stereo unspecified)	none
CCC1(C)N=c2c(c(=O)n(C)c(=O)n2C)=NO1 (stereo unspecified)	none
CCCCc1cc(=O)oc2cc(C)c(CN3CCCC3)c(O)c12	FAK blocker 20.8 | FAK inh conf inactive
CC1CN(C)C(c2ccccc2)C(C)C12NC(=O)NC2=O (stereo unspecified)	none
Cc1nn(Cc2ccc(C(=O)Nc3nccs3)cc2)c(C)c1Cl	FAK blocker 21.8 (no result: hDAT+cocaine) | FAK inh conf inactive
CC1=C(C(=O)OC(C)C)C(c2ccncc2)n2ncnc2N1 (stereo unspecified)	none
COC(=O)c1cccc2c1-c1ccccc1/C2=N/O	FAK blocker 49.6 (no result: hDAT+cocaine) | FAK inh conf 28.5
COc1cccc(CN2CC(O)=C(c3nc(-c4ccc(Cl)cc4)cs3)C2=N)c1	FAK blocker 31.7 (no result: hDAT+cocaine) | FAK inh conf 25.6
Nc1nnc2c(n1)CCCC2	FAK blocker 20.7 | FAK inh conf inactive
COc1ccc(CN2C(=O)C(O)(CC(=O)c3ccc4c(c3)OCO4)c3ccccc32)cc1OC (stereo unspecified)	none
O=C(N/N=C/c1cccc(F)c1)c1cc(-c2ccco2)nc2ccccc12	FAK blocker 68.0 | FAK inh conf 35.8
N#Cc1cccc(NC(=O)c2ccccc2C(=O)O)c1	FAK blocker 21.6 | FAK inh conf inactive
COc1ccc(CCNC2CCN(C)CC2)cc1OC	none
Cc1ccc(-c2c(C#N)c(N)n3c(nc4ccccc43)c2C#N)cc1	FAK blocker 23.6 | FAK inh conf inactive
CCCN(CCC)CCCNS(=O)(=O)c1cc(Br)cc2c1N(C(C)=O)CC2	none
Cc1ccsc1C=Nc1ccc(O)cc1	FAK blocker 50.4 | FAK inh conf inactive
Cc1ccc(NC(=O)CSc2nc3ccccc3c3nc(CCc4c(C)n[nH]c4C)nn23)cc1F	FAK blocker 21.1 | FAK inh conf inactive
Cc1ccccc1OCC(=O)NNC(=O)c1ccc(-c2ccccc2)cc1	FAK blocker 20.4 | FAK inh conf inactive
CCC(=O)Nc1nnc(Sc2ccc(N(C)C)cc2)s1	FAK blocker 20.6 (no result: hDAT+cocaine) | FAK inh conf inactive
CC(C)(C)N1C(=O)Cc2c1nc(N)c1c(N)nc(N3CCCCC3CO)c(C#N)c21 (stereo unspecified)	hDAT+cocaine -4.19, FAK blocker 55.9 | FAK inh conf inactive
COC(=O)c1cc(OC)c(OC)cc1NC(=O)c1cc(-c2ccccc2)nc2ccccc12	FAK blocker 21.4 (no result: hDAT+cocaine) | FAK inh conf inactive
CC(O)(CC(=O)O)CC(=O)O	none (no result: EphB4 antag, PLK1 inh, FAK blocker, Plk1 PBD FP, HIV Rev-RRE inh)
O=C(NCCc1ccc(Cl)cc1)C1CCC(=O)N1Cc1ccc(F)cc1 (stereo unspecified)	none
CCN1C(=O)c2cccc3c(S(=O)(=O)NCc4ccco4)ccc1c23	FAK blocker 20.6 | FAK inh conf inactive
CCOC(=O)c1c(N)sc2c(O)c(Br)ccc12	FAK blocker 18.9 | FAK inh conf inactive
COC(=O)C1=NN(N=O)C2(CC(=O)N(c3cc(C)cc(C)c3)C2=O)C1 (stereo unspecified)	none
Cc1cc2ncn(S(=O)(=O)N(C)C)c2cc1C	FAK blocker 18.8 | FAK inh conf inactive
CN1CCc2nc3sc(C(=O)C45CC6CC(CC(C6)C4)C5)c(N)c3cc2C1	FAK blocker 51.0 (no result: hDAT+cocaine) | FAK inh conf 34.1
CC(C)NC(=O)CN(C)S(=O)(=O)c1ccc(F)cc1	none
CN(CCO)c1nc(N)c2c(N)nc3c(c2c1C#N)CC(=O)N3C1CCCC1	FAK blocker 35.2 | FAK inh conf inactive
COc1cc(Cl)c(C)cc1NC(=O)COC(=O)c1cnc(C)cn1	none
CC(C)(C)c1nc(SCC(=O)NCc2ccco2)c2ccccc2n1	FAK blocker 37.6 | FAK inh conf inactive
Fc1ccc2c(Cl)c(-c3nnc(-c4cccs4)o3)sc2c1	none (no result: EphB4 antag, PLK1 inh, FAK blocker, Plk1 PBD FP, HIV Rev-RRE inh)
CCCCCCCCNC(=O)CCNC(=O)c1ccc(C(C)(C)C)cc1	none
